Source: PubChem
b-catenin transl: modulators of beta-catenin nuclear translocation, primary screen, imaging, HeLa cells, immunofluorescence, high-content; nuclear translocation activity, % at 5 µM; actives 0.3% (n = 190,000);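 active = nuclear translocation activity above 50% at 5 µM, with a well cell count of 50 or more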;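 also: per-cell ratio of nuclear to cytoplasmic median beta-catenin stain intensity; plate controls were DMSO negative control for no effect and GSK-3 inhibitor IX positive control for full effect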
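System: Human HeLa cells, endogenous beta-catenin | Compound dosing: 5 µM primary, 0.02–20 µM confirmation | Timing: 24 h compound exposure at 37°C, 5% CO2 | Measured by: Fluorescence imaging of beta-catenin antibody stain plus DAPI | Read-out basis: % activation of per-cell nuclear versus cytoplasmic median beta-catenin signal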
NPY-Y2 PAM-ag: NPY-Y2 potentiators or agonists, primary screen, cell-based; cells expressing NPY-Y2, potentiator/agonist read-out; activation, % at 3.6 µM; AID 1359, 2008; actives 0.45% (n = 220,000); Neuropeptide Y receptor type 2 (Homo sapiens), P49146; in the data active = activation above about 27%;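 also: cells stimulated with NPY near EC25 plus isoproterenol at EC100; 0% = vehicle plus submaximal agonist and 100% = vehicle plus saturating agonist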
NPY-Y2 antag: NPY-Y2 receptor antagonists, primary screen, cell-based | NPY-Y2 expressing cells, antagonist mode | inhibition, % at 2.7 µM | actives 0.99% (n = 140,000); in the data active = inhibition above about 17%;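 also: 0% = vehicle with agonist challenge and 100% = reference antagonist with challenge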
MT stabilizer: microtubule stabilizers in HeLa cells, primary screen, imaging, high-content imaging | HeLa tubulin immunostaining HCS, 24 h; share of cells brighter than vehicle mean+2SD | % tubulin-high responders, % at 10 µM | actives 0.83% (n = 200,000) | AID 2205, 2009;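 active = plate Z-score above 3 for both tubulin-high and condensed-nucleus cell shares, with cell loss under 80%, at 10 µM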;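 also: anti alpha tubulin signal scored within the nucleus-defined area of each cell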
NPY1 pot ag: NPY-Y1 receptor potentiators or agonists, primary screen, cell-based; NPY-Y1 expressing cells, potentiator/agonist activation; AID 1304, 2008; Neuropeptide Y receptor type 1 (Homo sapiens), P25929; actives 0.37% (n = 220,000); activation, % at 3.6 µM; in the data active = activation above about 33%, passing the limit was not always enough;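 also: cells stimulated with NPY at EC10 then isoproterenol at EC100; 0% = low agonist plus stimulus and 100% = saturating agonist plus stimulus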
Target sequence (P25929 whole entry, looked up): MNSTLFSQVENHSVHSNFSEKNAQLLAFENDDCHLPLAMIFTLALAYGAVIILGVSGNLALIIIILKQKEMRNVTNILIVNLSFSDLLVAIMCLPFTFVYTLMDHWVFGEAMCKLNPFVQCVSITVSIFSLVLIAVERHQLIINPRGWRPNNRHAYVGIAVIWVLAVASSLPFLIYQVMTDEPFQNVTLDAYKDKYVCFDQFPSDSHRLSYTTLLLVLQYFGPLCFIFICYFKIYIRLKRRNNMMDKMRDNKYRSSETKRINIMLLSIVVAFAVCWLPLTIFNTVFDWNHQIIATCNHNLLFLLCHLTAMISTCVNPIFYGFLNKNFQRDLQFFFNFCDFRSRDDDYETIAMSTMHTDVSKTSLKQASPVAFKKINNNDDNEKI
NPY Y1 blocker: NPY-Y1 receptor antagonists, primary screen, cell-based; actives 1% (n = 200,000); Neuropeptide Y receptor type 1 (Homo sapiens), P25929; HEK293-CNG Y1 cells, membrane potential fluorescence; NPY at EC95, then isoproterenol; inhibition, % at 3.6 µM;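 active = inhibition above the campaign mean inhibition of all tested compounds plus 3 SD, cut at about 20% in these data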;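 also: 0% = DMSO wells given NPY plus isoproterenol and 100% = isoproterenol alone without NPY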
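Test system: HEK293 cells co-expressing NPY Y1 receptor and cyclic-nucleotide gated channel; Also added: NPY (25 nM), isoproterenol (1 µM), Ro 20-1724 (25 µM); Compound dosing: one concentration, 3.6 µM, in 0.4% DMSO; Timing: dye 3 h, compound 60 min room temperature, stimulation 45 min; Technique: Membrane-potential fluorescent dye readout.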
* marks the source's active call; other numbers are inactive results; · = no result shown. In the library only some 2.6% were active in any assay of this set; here they are far more common.

SMILES | b-catenin transl | NPY-Y2 PAM-ag | NPY-Y2 antag | MT stabilizer | NPY1 pot ag | NPY Y1 blocker
O=C(NCc1ccccn1)c1cc(-c2ccc(-c3ccccc3)cc2)nc2ccccc12 | 3 | -8 | 3 | 3 | -11 | 5
O=C(NC1CCCC1)C(c1ccsc1)N(Cc1ccccc1)C(=O)Cc1cccs1 (centres undefined) | 0 | -21 | 33* | 1 | -34 | 60*
CCN(CC1COc2ccccc2O1)S(=O)(=O)c1ccc(C)cc1 (centres undefined) | -5 | 11 | 6 | 4 | 4 | 2
CCCc1nn(-c2cc(Cl)ccc2OC)c2c1C(=O)CC(C)(C)C2 | · | -7 | 1 | 12* | 9 | 5
Cc1ccc(Nc2nc(-c3c(C)nc4ccccn34)cs2)cc1 | 112* | -12 | 11 | 17* | 17 | 2
CCOc1ccc2ccccc2c1/C=N/NC(=O)CC1(C)OCCCO1 | 2 | 10 | 3 | 3 | -22 | 4
COc1ccc(/C=N/NC(=O)c2cc(OC)c(OC)c(OC)c2)cc1CN1CCc2cc(OC)c(OC)cc2C1C (centres undefined) | 6 | 1 | · | 20* | -8 | -3
Cc1ccc(Cl)cc1NC(=O)COC(=O)c1ccccc1O | -3 | -2 | · | · | -11 | ·
O=C1[C@@H]2CSCN2C(=O)CN1Cc1ccc(F)cc1 | 0 | 10 | · | · | 30 | ·
CCOC(=O)c1c(NC(=O)c2ccc(N3C(=O)[C@@H]4[C@H](C3=O)[C@H]3C=C[C@@H]4C3)cc2)sc2c1CCCC2 | 3 | 1 | 1 | 2 | 3 | 0
O=C(O)CN1CCN(Cc2ccc(Cl)cc2)C1=O | 2 | 0 | 3 | 3 | -5 | 6
O=C(COc1nsnc1N1CCOCC1)N/N=C/c1ccccc1O | · | 13 | 0 | 1 | 3 | 0
COc1cc(C2C3=C(Nc4ncnn42)c2ccccc2CC3)cc(OC)c1OC (centres undefined) | 135* | -48 | 5 | 18* | -17 | -14
CNC(=O)c1nc(C)c(C2(C)CC(c3cccc([N+](=O)[O-])c3)=NO2)s1 (centres undefined) | -1 | · | · | · | · | ·
O=C(CNC(=O)c1ccc2c(c1)OCO2)N/N=C/c1cccc([N+](=O)[O-])c1 | -2 | -5 | · | 1 | 4 | 7
COc1ccccc1CNC(=O)COC(=O)c1ccc(Cl)c(N)c1 | -4 | -13 | · | 3 | 2 | 13
CCc1cc(=O)oc2cc3occ(-c4ccc(OC)c(F)c4)c3cc12 | 66* | -5 | 13 | 10 | -25 | 2
CC(=O)N/C(=C\c1ccccc1)C(=O)Nc1ccccc1C | 0 | 4 | · | 9 | -13 | 2
COc1ccccc1NC(=O)CCC(=O)OCc1ccc(Cl)cc1 | 2 | 12 | · | 2 | 9 | 5
O=C(/C=C/c1ccccc1)Nc1ccc(Cl)cn1 | 3 | -7 | · | 25* | -10 | 1
Cc1ccccc1C=Nc1ccccc1C(N)=O | 28 | -6 | 3 | 22* | 15 | -2
O=C(c1ccccc1)c1n[nH]c(-c2ccccc2)cc1=O | 1 | -4 | · | 3 | 20 | 2
Cc1ccc(S(=O)(=O)Nc2ccc3c4c(cccc24)CC3)c(C)c1 | · | -4 | 6 | 42* | -8 | 3
O=C(CCCOc1ccccc1)Nc1ccc(Br)cc1 | · | -33 | 5 | 2 | -21 | 22*
Cc1cccc(-c2nc3c(c(=O)c4ccccc4n3C)c(=O)n2-c2ccccc2)c1 | 1 | -23 | · | · | -22 | ·
SMILES | b-catenin transl | NPY-Y2 PAM-ag | NPY-Y2 antag | MT stabilizer | NPY1 pot ag | NPY Y1 blocker
COn1c(SCc2cccc(Cl)c2)nc2ccccc2c1=O | -2 | -5 | 17* | 2 | -56 | 22*
COC(=O)c1ccc(Oc2cc(C)nc(SC)n2)cc1 | 8 | -7 | 4 | 51* | 6 | 8
Cc1ccccc1NC(=O)CCC(=O)OCCCC(F)(F)C(F)(F)F | 1 | 6 | 5 | 2 | 0 | -1
CCCn1c(SCC(=O)N2N=C3/C(=C/c4ccc(OC)cc4)CCCC3C2c2ccc(OC)cc2)n[nH]c1=O (centres undefined) | -1 | 0 | 5 | 2 | -17 | 7
COc1ccc(/C=C/C(=O)NC(=S)NNC(=O)c2ccco2)cc1 | -2 | 1 | -2 | 33* | -8 | 7
O=C(CCc1ccccc1)N1CCN(c2ccc(Cl)cc2)CC1 | 4 | -14 | 4 | 1 | -20 | 7
C=C(C)COc1ccc(-c2[nH]ncc2-c2ccc(OC)c(OC)c2)c(O)c1 | -1 | 3 | 8 | 58* | 14 | 2
CC(Sc1nc(N)c2c3c(sc2n1)CSC(C)(C)C3)C(=O)Nc1ccccc1 (centres undefined) | -2 | -16 | 53* | 4 | -12 | 22*
COC(=O)/C=c1\[nH]c2nnc(C)n2c1=O | 1 | 2 | · | · | 0 | ·
COc1ccc(-c2cn3cc(Br)cnc3n2)cc1 | 1 | -15 | · | 20* | 10 | -1
COc1ccc(C2=NOC(C(=O)NCc3ccco3)C2)cc1 (centres undefined) | 14 | -1 | 4 | 38* | 37 | 12
COc1ccc(S(=O)(=O)N(C(=O)c2ccncc2)c2ccc3oc4c(c3c2)CCCC4)cc1 | -1 | 16 | 12 | 22* | -43 | 8
Cn1cc(C2CC(c3ccccc3)=NN2C(=O)c2ccccc2)c2ccccc21 (centres undefined) | 1 | 7 | 12 | 24* | -7 | -1
COc1ccc(CCNc2c(C)c(C)nc3ncnn23)cc1 | 15 | 25 | 4 | 30* | -37 | 4
N=c1n(CCCOc2ccccc2Cl)c2ccccc2n1CC(N)=O | 1 | -24 | · | · | 10 | ·
Cc1nc(Nc2nc(=O)c3ccccc3n2C)nc2c(C)cccc12 | · | 9 | -2 | 2 | 4 | 1
Cc1c(C(=O)N/N=C/c2ccc(N(C)C)cc2)[nH]c2ccc(Cl)cc12 | 41 | -3 | 2 | 15 | -7 | 6
CC1(C)CCCN(C(=O)c2ccc3c(c2NCCO)C(=O)c2ccccc2C3=O)C1 | -2 | 54* | -9 | 4 | 51* | -22
O=C(CN1c2ccccc2Sc2ccccc21)NNC(=O)Nc1ccc(Cl)cc1 | 0 | 57* | · | · | 61* | ·
N#C/C(=C\c1ccc(Cl)cc1)C(=O)Nc1cccnc1 | -2 | 0 | · | · | -26 | ·
COc1cccc(-c2cc(=O)c3cc(NC(C)=O)ccc3[nH]2)c1 | · | -2 | 0 | 30* | -31 | -1
Cc1cc(Nc2ccc(C)c(C)c2)n2nc(C)nc2n1 | 0 | 10 | 3 | 6 | 13 | 2
